Published values pooled from the literature.
Lines come from different studies, so protocols differ.
Target: Mitogen-activated protein kinase 14 (MAPK14, Homo sapiens, UniProt Q16539)

Structure (SMILES) | assay | conditions | remaining binding [%]
Cc1cnn2ncc(-c3ccnc(N(C)C)n3)c2c1 | binding | 1 µM | 100
Nc1ncc2c(n1)-c1c([nH]c3ccc(C#CC4CC4)cc13)CCCC2 | binding, competition with immobilised ligand | 1 µM | 98
O=C(N1CCS(=O)(=O)CC1)N1C[C@H](c2ccc(OC(F)(F)F)cc2)C[C@H](c2nc(C3CC3)no2)C1 | cell-free assay, competition with immobilised ligand | 1 µM | 100
COc1ccnn2ncc(-c3ccnc(N(C)C)n3)c12 | binding | 1 µM | 87
COc1ncc2cc3ccccc3nc2c1C#N | cell-free assay, competition with immobilised ligand | 5 µM | 100
O=C(c1ccc(Nc2ncc(Cl)c(-c3ccc(Cl)s3)n2)cc1)N1CCC(N2CCCC2)CC1 | binding, competition with immobilised ligand | 1 µM | 91
CS(=O)(=O)c1cc(C2(NC(=O)c3cncc4c3cnn4-c3ccc(F)cc3)CC2)ccn1 | cell-free assay, competition with immobilised ligand | 1 µM | 100
FC(F)(F)Oc1cccc(-c2cnc3ccc(-c4ccncc4)nn23)c1 | cell-free assay, competition with immobilised ligand | 5 µM | 94
COc1cnc(Nc2cccc(S(N)(=O)=O)c2)nc1N1CCN(c2ccccc2)C(=O)C1 | binding, competition with immobilised ligand | 1 µM | 100
F[C@@H]1CCN(c2nccc(-c3cnn4ncccc34)n2)C1 | binding | 1 µM | 100
CC(=O)Nc1c(C(C)=O)c(=O)n(C)c2nc(-c3ccc(Cl)cc3Cl)c(-c3ccc(Cl)cc3)cc12 | cell-free assay, competition with immobilised ligand | 1 µM | 100
O=C(NCCCN1CCOCC1)c1ccc(Nc2nccc(-c3cc4ccccc4s3)n2)cc1 | binding, competition with immobilised ligand | 1 µM | 96
C[C@@H]1CCN(c2nccc(-c3cnn4ncccc34)n2)C1 | binding | 1 µM | 100
O=C(Nc1ccc(Oc2ccc(F)cc2)cc1)N1CCc2ncccc2[C@H]1c1ccc(F)cc1 | cell-free assay, competition with immobilised ligand | 1 µM | 100
N[C@H]1CCN(c2nccc(-c3cnn4ncccc34)n2)C1 | binding | 1 µM | 100
CNCc1ccccc1-c1csc([C@H](C)Nc2nc(C)nc3cc(OC)c(OC)cc23)c1 | cell-free assay, competition with immobilised ligand | 1 µM | 100
N#Cc1ccccc1CSc1nnc2c(n1)[nH]c1ccccc12 | binding, competition with immobilised ligand | 10 µM | 100
